Data published in paper PMC5087331 (Journal of Medicinal Chemistry, 2016).
One block for each molecule: values may come before it.

Tests used:
[1] = system: clinical E. coli strain UTI89; test: Hemagglutination inhibition; format: cell-based, Escherichia coli
[2] = system: UTI89KAN (UPEC); test: Treatment of chronic urinary tract infection in mice; format: in vivo, C3H/HeN female mice; conditions: chronic UTI
Outline: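 Female C3H/HeN mice were infected transurethrally with 1–2 × 10^8 UTI89KAN. Urine titers were taken on day 12, and mice with ≥10^5 were counted as chronic. At 2 weeks they received oral test compound (25 or 50 mg/kg) in 100 μL 10% cyclodextrin. Bladders were harvested at set times after dosing and plated on kanamycin LB. Geometric means; Mann–Whitney versus vehicle or 0 h.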

[3] = system: UTI89KAN (UPEC); test: Prophylactic treatment of acute urinary tract infection in mice; format: in vivo, C3H/HeN female mice; conditions: 25 mg/kg PO 30 min prior to UPEC infection, bacterial titers 6 h postinfection
Outline: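 6–8-week female C3H/HeN mice were dosed orally with 25 mg/kg test compound in 10% cyclodextrin. After 30 min they were inoculated transurethrally under isoflurane with 1–2 × 10^7 UTI89KAN (grown 2 × 24 h static in LB, 37 °C; washed, in PBS). At 6 h, bladders were homogenised and plated on LB + 50 μg/mL kanamycin. Geometric means from ≥2 experiments; Mann–Whitney versus vehicle.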

[4] = molecular target: FimH lectin domain (FimHL) (Escherichia coli, UniProt P08191); test: Differential scanning fluorimetry; format: binding; conditions: isothermal shift melting point assay
Chain of FimH lectin domain (FimHL) (P08191 22-179): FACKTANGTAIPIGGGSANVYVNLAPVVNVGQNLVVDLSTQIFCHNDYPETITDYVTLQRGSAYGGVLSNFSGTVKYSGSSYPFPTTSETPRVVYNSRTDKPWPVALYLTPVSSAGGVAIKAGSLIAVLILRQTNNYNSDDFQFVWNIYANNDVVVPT
Outline: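 FimH lectin domain (FimHL) at 10 μM, heated with or without 100 μM mannoside. Melting temperature measured by differential scanning fluorimetry. Value is the shift in melting temperature relative to protein without mannoside.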

[5] = 25 mg/kg oral, 12 h post treatment

SMILES: CNC(=O)c1cccc(-c2ccc([C@H](O)[C@H]3O[C@H](CO)[C@@H](O)[C@H](O)[C@@H]3O)cc2)c1 [6S, 4′-[(α-D-Mannopyranosyl)-(S)-hydroxymethyl]-N-methyl-[1,1′biphenyl]-3-carboxamide]
fold less potency in the HA assay than 5 ([1]; comparator 5): 25 fold

SMILES: CNC(=O)c1cccc(-c2ccc([C@@H](O)[C@H]3O[C@H](CO)[C@@H](O)[C@H](O)[C@@H]3O)c(C)c2)c1 [21R, 4′-[(α-D-Mannopyranosyl)-(R)-hydroxymethyl]-N,3′-dimethyl-[1,1′biphenyl]-3-carboxamide]
bladder burdens relative to untreated mice [2, 5]: three logs lower
change in bladder burdens compared to vehicle [2, 5]: dramatic and significant decrease in CFUs

SMILES: CNC(=O)c1cccc(-c2ccc(O[C@H]3O[C@H](COC(C)=O)[C@@H](OC(C)=O)[C@H](OC(C)=O)[C@@H]3OC(C)=O)c(C)c2)c1 [23a, 4′-(2,3,4,6-Tetra-O-acetyl-α-D-mannopyranosyloxy)-N,3′-dimethyl-[1,1′biphenyl]-3-carboxamide]
efficacy compared to 23 as prophylaxis therapy [3]: improved efficacy compared to 23
change in bladder burdens compared to vehicle [2, 5]: similar, but statistically significant, decrease in bladder burdens

SMILES: CNC(=O)c1cccc(-c2ccc(O[C@H]3O[C@H](COP(=O)(O)O)[C@@H](O)[C@H](O)[C@@H]3O)c(C)c2)c1 [23b, 4′-(6-Dihydrogen Phosphate-α-D-mannopyranosyloxy)-N,3′-dimethyl-[1,1′biphenyl]-3-carboxamide]
efficacy compared to 23 as prophylaxis therapy [3]: improved efficacy compared to 23

SMILES: CNC(=O)c1cccc(-c2ccc(O[C@H]3O[C@H](COC(=O)CN(C)C)[C@@H](O)[C@H](O)[C@@H]3O)c(C)c2)c1 [23c, 4′-[6-O-(N,N-Dimethylaminoacetyl)-α-D-mannopyranosyloxy]-N,3′-dimethyl-[1,1′biphenyl]-3-carboxamide]
efficacy compared to 23 as prophylaxis therapy [3]: did not show enhanced efficacy

binding affinity to FimH relative to 1 [4]: equivalent binding affinity to FimH
SMILES: COC(=O)c1cccc(-c2ccc(N[C@H]3O[C@H](CO)[C@@H](O)[C@H](O)[C@@H]3O)cc2)c1 [compound 2, 4′-(α-D-Mannopyranosylamino)-[1,1′biphenyl]-3-carboxylic Acid Methyl Ester]

binding affinity to FimH relative to 1 [4]: equivalent binding affinity to FimH
SMILES: COC(=O)c1cccc(-c2ccc(S[C@H]3O[C@H](CO)[C@@H](O)[C@H](O)[C@@H]3O)cc2)c1 [compound 3, 4′-(α-D-Mannopyranosylthio)-[1,1′biphenyl]-3-carboxylic Acid Methyl Ester]

SMILES: CNC(=O)c1cccc(-c2ccc(C[C@H]3O[C@H](CO)[C@@H](O)[C@H](O)[C@@H]3O)c(C)c2)c1 [compound 22, 4′-[(α-D-Mannopyranosyl)methyl]-N,3′-dimethyl-[1,1′biphenyl]-3-carboxamide]
fold decrease in activity relative to 23 ([1]; comparator 23): 30 fold

SMILES: CNC(=O)c1cc(C(=O)NC)cc(-c2ccc(O[C@H]3O[C@H](CO)[C@@H](O)[C@H](O)[C@@H]3O)c(C)c2)c1 [compound 24]
fold more potent than 23 in HA assay ([1]; comparator 23): 4 fold
change in bladder burdens compared to vehicle [2, 5]: noticeable, but not significant, decrease in bladder burdens
bladder burden at 6 h ([2]; 50 mg/kg oral): 10^4 CFUs
bladder burden at 12 hours (geometric mean) ([2]; 50 mg/kg oral): 10^5
bladder burden 2 h postdosing ([2]; 50 mg/kg oral, from 10^7 CFUs at 0 h): approximately 10^5 CFUs
